Source: ChEMBL document CHEMBL3232844, “Synthesis and structure activity relationships of schweinfurthin indoles” (2014)

Test system: SF-295
Assay: Cytotoxicity against human SF295 cells
Type: functional
Conditions: read-out: GI50
Procedure, shortened: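 Tested in a 60-cell-line human tumor panel screen; the read-out is growth inhibition, reported as GI50 for each cell line.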

Compound	GI50 [nM]
CC(C)=CCc1c(O)cc(/C=C/c2cc(O)c3c(c2)C[C@@H]2C(C)(C)[C@H](O)CC[C@@]2(C)O3)cc1O [SCHWEINFURTHIN G]	10
COc1cc(/C=C/c2cc(O)c(CC=C(C)C)c(O)c2)cc2c1O[C@]1(C)CC[C@@H](O)C(C)(C)[C@H]1C2 [SCHWEINFURTHIN F]	< 36
